High-throughput results (PubChem BioAssay)
This is a sample that favours compounds with a hit; in the whole collection about 1.6% have one here.
SDO1 yeast rescue: compounds rescuing growth of sdo1-depleted yeast, bone marrow failure model; S. cerevisiae sdo1-depleted JHY4D growth rescue, OD600 30 h; active compounds read high; pdr5 snq2 efflux-pump mutant strain; z-score at 10 µM; actives 0.21% (n = 140,000);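 active = z-score above 3 at both the 24 hr and the 30 hr optical density reads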;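 also: z-score against mean and SD of all compound wells on the same plate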
RBBP9 inh: blocks human serine hydrolase RBBP9; O75884; recombinant RBBP9, FP-Rh probe fluorescence polarization; inhibition, % at 7.94 µM; actives 0.2% (n = 220,000); AID 1515;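 active = inhibition above the campaign mean of all tested compounds plus 3 SD, cut at about 14% in these data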;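 also: plate controls were DMSO wells with RBBP9 for no effect and wells lacking RBBP9 protein for full effect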
Target sequence (O75884 whole entry, looked up): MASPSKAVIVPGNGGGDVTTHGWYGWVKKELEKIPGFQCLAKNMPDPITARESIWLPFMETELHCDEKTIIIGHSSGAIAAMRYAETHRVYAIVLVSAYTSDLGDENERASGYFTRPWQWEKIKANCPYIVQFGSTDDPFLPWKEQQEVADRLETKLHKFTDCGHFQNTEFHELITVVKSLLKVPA
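System: RBBP9 protein / Quantity: 2.5 µM RBBP9 dispensing solution, before mixing / Also added: Serine-hydrolase probe FP-Rh, 375 nM pre-mixing / Dosing: 7.94 µM single dose, 0.794% DMSO / Timing: enzyme-compound preincubation 30 min, then probe labeling 45 min, 25 °C / Signal: FP readout at 525/598 nm / Controls: DMSO-treated enzyme wells and wells lacking RBBP9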
p47phox inh: p47phox (human) inhibition; inhibition, % at 24.7 µM; P14598; p47phox/p22phox peptide binding, fluorescence polarization, 2 h; actives 0.53% (n = 220,000);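 active = inhibition above about 30%, limit read from the data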;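 also: 0% = p47phox with labelled peptide and 100% = labelled peptide alone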
Target sequence (P14598 whole entry, looked up): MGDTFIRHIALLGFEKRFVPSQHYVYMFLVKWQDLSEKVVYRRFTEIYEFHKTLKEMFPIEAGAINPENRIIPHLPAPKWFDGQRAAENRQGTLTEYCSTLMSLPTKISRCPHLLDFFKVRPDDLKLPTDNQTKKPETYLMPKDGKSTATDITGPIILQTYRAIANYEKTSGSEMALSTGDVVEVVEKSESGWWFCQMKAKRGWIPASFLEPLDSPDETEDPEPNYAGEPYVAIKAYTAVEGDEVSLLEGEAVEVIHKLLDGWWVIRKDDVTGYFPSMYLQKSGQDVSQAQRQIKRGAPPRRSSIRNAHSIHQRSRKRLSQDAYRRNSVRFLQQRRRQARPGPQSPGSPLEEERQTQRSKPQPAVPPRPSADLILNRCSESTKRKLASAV
TbHK1 inh: blocks Trypanosoma brucei hexokinase 1 activity; actives 0.11% (n = 220,000); AID 1430; inhibition, % at 10 µM; recombinant TbHK1, G6PDH-coupled NADH A340;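 active = inhibition of 50% or more in the single-dose primary screen; inactive = inhibition below 50%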
Yeast growth inh: reduces growth of yeast BB579 in restrictive medium; S. cerevisiae BB579 growth, OD615, 48 h; actives 0.51% (n = 140,000); inhibition, % at 10 µM; AID 804;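 active = inhibition above a set limit, 3 SD over the mean compound inhibition, cut at about 44% in these data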
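Test system: DeaD yeast strain BB579 / Buffer or medium: restrictive glucose-based CSMM-D medium / Doses: single 10 µM dose / Schedule: 4 h cell preincubation, 48 h compound exposure, 30 °C humidified / Technique: culture absorbance at 615 nm / Controls: amphotericin B positive control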
Yeast life ext: yeast lifespan extension; S. cerevisiae growth with nicotinamide, OD615; deaD strain in restrictive glucose medium; inhibition of the nicotinamide effect, % at 10 µM; actives 0.68% (n = 130,000); AID 775;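 active = inhibition above a set limit, placed 3 SD over the median of all compounds, cut at about 26% in these data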;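 also: 0% = nicotinamide-treated wells and 100% = cells grown without nicotinamide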
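Test system: DeaD-strain S. cerevisiae / Buffer or medium: restrictive glucose medium / Also added: nicotinamide 1.5 mM / Doses: one concentration, 10 µM, DMSO 0.25% / Schedule: 48 h at 30 °C / Signal: OD615 measurement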
An asterisk follows results filed as active; · = no result given; + = active, no number.

SMILES	SDO1 yeast rescue	RBBP9 inh	p47phox inh	TbHK1 inh	Yeast growth inh	Yeast life ext
Cc1cc(F)c(F)c(C(=O)N2C(C)CCCC2C)c1Cl (stereo not drawn)	·	2	-4	-5	·	·
CCN(CC)C1=CC2=CC(=C(C#N)C#N)CCC2CC1 (stereo not drawn)	-1.1	-1	62*	-1	-22	-4
N#Cc1ccccc1Cn1c(=O)n(CCC(=O)NCc2ccco2)c(=O)c2ccccc21	1	-5	-3	-5	-54	3
CN(CCCC[C@H](CNCc1ccc(-c2ccccc2)cc1)N1C[C@H](c2ccccc2)N(CCc2ccc(Cl)c(Cl)c2)C(=O)C1=O)Cc1ccc(-c2ccccc2)cc1	·	·	51*	22	·	·
CCOC(=O)C1CCN(C(=O)c2sccc2Cl)CC1	·	1	6	-4	·	·
CCCC(=Nc1ccc(N)cc1)C1=C(O)C(C(=O)OC)C(C)(C)CC1=O (stereo not drawn)	0.59	2	1	-6	-4	44*
CCOC(=O)CCS(=O)(=O)c1nc(-c2ccccc2)cc(C(F)(F)F)n1	-0.91	-12	-6	-3	-32	67*
Cc1ccc(S(=O)(=O)Nc2cccc(CP(=O)(c3ccccc3)c3ccccc3)c2)cc1	·	1	-7	2	·	·
Cc1ccc2oc(=O)c3cc(C(=O)N4CCN(C)CC4)sc3c2c1	·	4	0	-29	·	·
COc1ccc(/C=N/NC(=O)CNC(=O)COc2ccccc2)cc1	0.68	-6	8	-4	-16	4
O=C(COC(=O)c1ccc(N2CCOCC2)c([N+](=O)[O-])c1)Nc1ccc2c(c1)OCO2	0.59	-10	-13	23	-21	-1
COc1cc(OC)nc(-n2ncc(Br)c(Br)c2=O)n1	-0.72	-1	-8	-10	-25	38*
CC(C)(C)c1cc(NCCCn2ccnc2)n2ncc(-c3ccc(Cl)cc3)c2n1	-2.4	0	-3	-3	86*	-24
Nc1nc2sc3c(c2c(=O)s1)CCCC3	-1.4	-8	6	3	53*	-21
COc1ccc(S(=O)(=O)Nc2nnc(CC(C)C)s2)cc1	-0.07	-2	-11	-4	-30	34
Cc1[nH]c2ccccc2c1C(=O)C(=O)NCc1cccs1	·	-4	0	-11	·	·
Cn1ccnc1C(O)(c1ccccc1)c1nccn1C	·	-1	48*	-2	·	·
CCC(C)NS(=O)(=O)c1ccc(NC(C)=O)cc1 (stereo not drawn)	0.82	-1	-11	0	-14	·
C(#Cc1ccccc1)C[N+]1(CC#Cc2cccc3ccccc23)CCOCC1	·	-9	-11	15	·	·
C/C(=N\Nc1ccc(Cl)cc1)c1ccccn1	-1.5	-4	-7	-28	92*	-17
O=C(N/N=C/c1ccc([N+](=O)[O-])o1)c1cc2ccccc2o1	·	-5	-24	-12	·	·
COC(=O)CSc1nnc(-c2ccco2)n1Cc1ccco1	0.01	7	-4	4	-11	-7
CCOC(=O)c1c(C)oc2c1c(CN1CCN(CCO)CC1)c(O)c1ccccc12	·	-6	38*	-14	·	·
COc1cc(-c2noc(-c3ccccc3C(=O)NCc3ccco3)n2)cc(OC)c1OC	-0.41	-2	42*	2	-47	-7
COC1=C(N)C(=O)c2nc(-c3nc(C(=O)O)c(C)c(-c4ccc(OC)c(OC)c4O)c3N)ccc2C1=O	-2.5	-5	-9	-6	97*	-7
SMILES	SDO1 yeast rescue	RBBP9 inh	p47phox inh	TbHK1 inh	Yeast growth inh	Yeast life ext
Cc1ccccc1C(=O)NNC(=S)NC(=O)COc1ccccc1	-1.1	4	-9	5	70*	12
S=C1N(c2ccccc2)CN(C2CCCCC2)CN1c1ccccc1	·	1	-14	-5	·	·
COc1ccc(-c2c(C)n([O-])c3c([n+]2=O)CCCCC3)cc1OC	·	-3	2	-13	·	·
CCn1c(SCC(=O)c2ccc(O)c(O)c2)nnc1-c1ccccc1OC	0.58	-7	70*	47	-70	-4
Cn1c(-c2cccc(Br)c2)n[nH]c1=O	·	3	-6	6	·	·
COC(=O)c1cc(=O)n(-c2ccc(F)cc2)c(=Nc2ccc(F)cc2)s1	-2	2	3	-7	-32	29*
OCCC1CN(Cc2nc3ccccc3s2)CCN1C1CCCC1 (stereo not drawn)	·	-2	-1	15	·	·
CC(C)CN=C(NS(=O)(=O)c1ccccc1)C(Cl)(Cl)Cl	-1.9	-4	-14	-8	-27	44*
Cc1cccc(NC2=C/C(=N/S(=O)(=O)c3cccs3)c3ccccc3C2=O)c1	-0.87	-1	15	-5	-46	8
CCNCCNC(=O)c1c(O)c2cccc3c2n(c1=O)CCC3	-1.5	-9	9	-5	-53	70*
O=c1c2ccccc2c(C=Nc2ccc(O)cc2)c(O)n1-c1nccs1	·	-6	-23	-3	·	·
O=C(N/N=C/c1cc(O)ccc1[N+](=O)[O-])c1ccc2c(c1)OCCO2	·	-6	-19	-28	·	·
Cn1c(OCc2ccc3c(c2)OCO3)nc2c1c(=O)n(Cc1ccc(Cl)c(Cl)c1)c(=O)n2C	-0.06	-12	55*	1	-9	-5
CCOc1ccccc1CN1CCN(C2CCSCC2)CC1CCO (stereo not drawn)	·	-4	-49	-5	·	·
CCOc1cc(N2CCOCC2)c(OCC)cc1NC(=O)c1cc(-c2ccco2)nc2ccccc12	1.6	-5	30*	-17	-13	-8
COc1cc(OC)c(S(=O)(=O)NC(C)C)cc1S(=O)(=O)NC(C)C	·	-4	-1	-1	·	·
CCc1n[n+](CC(=O)c2ccccc2)c(N)s1	·	-1	-8	-2	·	·
O=C1C2C3C=CC(C2C(=O)N1c1ccc(O)cc1)C1C2C(=O)N(c4ccc(O)cc4)C(=O)C2C31 (stereo not drawn)	·	7	34*	-10	·	·
O=C1SC(SC(=Nc2ccccc2)Nc2ccccc2)C(=O)N1c1ccccc1 (stereo not drawn)	-1.2	3	1	1	-9	34*
C=C(C)COc1ccc(-c2n[nH]c(C)c2-c2ccc(Br)cc2)c(O)c1	-2	-10	-6	8	-31	-15
COc1ccc(C2NCCc3c2[nH]c2ccccc32)cc1CSc1nc2ccccc2s1 (stereo not drawn)	-2.2	2	58*	1	-44	-4
CN(C)Cc1c(O)c(Cl)cc2c3c(c(=O)oc12)CCCC3	-0.66	-1	-1	-35	-13	30*
CN(Cc1cc2ccccc2[nH]c1=O)C(=O)COc1ccccc1	·	4	-3	-15	·	·
Cc1ccc(P(C)(=O)c2ccc(C)cc2)cc1	-0.25	-11	-4	9	6	-8
Cc1[nH]n(-c2ccccc2)c(=O)c1N=Nc1nccs1	0.21	-8	-3	-13	-39	34*
